These results are taken from ChEMBL document CHEMBL1126908, “Synthesis and evaluation of new 6-amino-substituted benzo[c]phenanthridine derivatives” (J Med Chem, 1993).

Test [1] has as its target DNA topoisomerase 2-beta (Homo sapiens) (UniProt Q02880). Put plainly: Inhibition of topoisomerase II. The settings on record: Bos taurus. Summed up:
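Topoisomerase I or II purified from calf thymus, tested in a DNA cleavage assay. Read-out is the minimal inhibitory concentration (μM), meaning the lowest concentration that gives detectable stimulation of DNA cleavage.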

A short description of test [2]: Cytotoxicity was measured on human mammary adenocarcinoma cells(Calc 18). Type of test: functional, cell-based. Summed up:
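Human mammary adenocarcinoma Calc 18 cells exposed to various drug concentrations for 96 h at 37 °C. Viability read by neutral red staining. IC50 is the concentration giving 50% growth inhibition.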

The next test has as its system L1210. Put plainly: Cytotoxicity against murine lymphoblastic leukemia cells (L1210). The settings on record: Mus musculus. Type of test: functional, cell-based. In outline:
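Murine L1210 cells grown in Dulbecco's MEM with 10% fetal calf serum at 37 °C, 5% CO2. Cells seeded, then after 24 h compounds added in duplicate at various concentrations and incubated 24 h. Cells counted by Coulter counter. IC50 taken as the dose giving 50% growth inhibition, extrapolated from regression curves of non-toxic experimental points.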

Test [3] has as its system P388. Put plainly: (§1) Cytotoxicity was measured on murine leukemia p388. The settings on record: Mus musculus. Format: functional, cell-based. In outline: (§2)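 Cells (P388, or camptothecin-resistant P388 CPT0.3) incubated 96 h at 37 °C with various drug concentrations. Viability read by neutral red staining. IC50 taken as the concentration giving 50% growth inhibition.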
Test [4] concerns P388. Put plainly: (§3) Cytotoxicity was measured on murine leukemia p388 CPT 0.3. Type of test: functional, cell-based. Conditions: Mus musculus. Summed up:
as §2

Test [5] deals with P388. Described as §1. Type of test: functional. The settings on record: Mus musculus. In outline: as §2
The subject of test [6] is P388. The description is as §3. Type of test: functional. Conditions: Mus musculus. Summed up:
as §2

The nature of test [7]: The ratio of the mean survival time of treated animals on the mean survival time of controls multiplied by 100.It is measured at dose of 100 mg/kg; T/C value. Type of test: functional. Summed up:
(§4)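 Female BDF1 mice inoculated IP with 10⁶ P388 leukemia cells on day 0, with 10 controls and 6 mice per test group. Compounds given IP as 0.2-mL PBS solutions on days 1, 3 and 7. T/C = mean survival time of treated mice / mean survival time of controls × 100.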

Test [8] is described as follows: The ratio of the mean survival time of treated animals on the mean survival time of controls multiplied by 100.It is measured at dose of 20 mg/kg; T/C value. Format: functional. Summed up:
as §4

The nature of test [9]: The ratio of the mean survival time of treated animals on the mean survival time of controls multiplied by 100.It is measured at dose of 40 mg/kg; T/C value. Type of test: functional. Summed up: as §4
Test [10] can be described thus: The ratio of the mean survival time of treated animals on the mean survival time of controls multiplied by 100.It is measured at dose of 5 mg/kg; T/C value. Type of test: functional. Summed up:
as §4

Test [11] in a line: The ratio of the mean survival time of treated animals on the mean survival time of controls multiplied by 100.It is measured at dose of 10 mg/kg; T/C value. Format: functional. In outline: as §4
The test system of test [12] is P388 leukemia cells (Mus musculus). Put plainly: Cytotoxicity was measured on cultured murine leukemia cells (P388).

Usually IC50 stands for the point on the concentration scale where inhibition reaches its midpoint. As usually defined, the IC90 is the concentration needed for an effect of 90%. A low value points to an effect from little substance.

The structures appear in SMILES notation. Converted amounts (≈) assume the structure as drawn.

Chain of DNA topoisomerase 2-beta (Homo sapiens) (Q02880 whole entry): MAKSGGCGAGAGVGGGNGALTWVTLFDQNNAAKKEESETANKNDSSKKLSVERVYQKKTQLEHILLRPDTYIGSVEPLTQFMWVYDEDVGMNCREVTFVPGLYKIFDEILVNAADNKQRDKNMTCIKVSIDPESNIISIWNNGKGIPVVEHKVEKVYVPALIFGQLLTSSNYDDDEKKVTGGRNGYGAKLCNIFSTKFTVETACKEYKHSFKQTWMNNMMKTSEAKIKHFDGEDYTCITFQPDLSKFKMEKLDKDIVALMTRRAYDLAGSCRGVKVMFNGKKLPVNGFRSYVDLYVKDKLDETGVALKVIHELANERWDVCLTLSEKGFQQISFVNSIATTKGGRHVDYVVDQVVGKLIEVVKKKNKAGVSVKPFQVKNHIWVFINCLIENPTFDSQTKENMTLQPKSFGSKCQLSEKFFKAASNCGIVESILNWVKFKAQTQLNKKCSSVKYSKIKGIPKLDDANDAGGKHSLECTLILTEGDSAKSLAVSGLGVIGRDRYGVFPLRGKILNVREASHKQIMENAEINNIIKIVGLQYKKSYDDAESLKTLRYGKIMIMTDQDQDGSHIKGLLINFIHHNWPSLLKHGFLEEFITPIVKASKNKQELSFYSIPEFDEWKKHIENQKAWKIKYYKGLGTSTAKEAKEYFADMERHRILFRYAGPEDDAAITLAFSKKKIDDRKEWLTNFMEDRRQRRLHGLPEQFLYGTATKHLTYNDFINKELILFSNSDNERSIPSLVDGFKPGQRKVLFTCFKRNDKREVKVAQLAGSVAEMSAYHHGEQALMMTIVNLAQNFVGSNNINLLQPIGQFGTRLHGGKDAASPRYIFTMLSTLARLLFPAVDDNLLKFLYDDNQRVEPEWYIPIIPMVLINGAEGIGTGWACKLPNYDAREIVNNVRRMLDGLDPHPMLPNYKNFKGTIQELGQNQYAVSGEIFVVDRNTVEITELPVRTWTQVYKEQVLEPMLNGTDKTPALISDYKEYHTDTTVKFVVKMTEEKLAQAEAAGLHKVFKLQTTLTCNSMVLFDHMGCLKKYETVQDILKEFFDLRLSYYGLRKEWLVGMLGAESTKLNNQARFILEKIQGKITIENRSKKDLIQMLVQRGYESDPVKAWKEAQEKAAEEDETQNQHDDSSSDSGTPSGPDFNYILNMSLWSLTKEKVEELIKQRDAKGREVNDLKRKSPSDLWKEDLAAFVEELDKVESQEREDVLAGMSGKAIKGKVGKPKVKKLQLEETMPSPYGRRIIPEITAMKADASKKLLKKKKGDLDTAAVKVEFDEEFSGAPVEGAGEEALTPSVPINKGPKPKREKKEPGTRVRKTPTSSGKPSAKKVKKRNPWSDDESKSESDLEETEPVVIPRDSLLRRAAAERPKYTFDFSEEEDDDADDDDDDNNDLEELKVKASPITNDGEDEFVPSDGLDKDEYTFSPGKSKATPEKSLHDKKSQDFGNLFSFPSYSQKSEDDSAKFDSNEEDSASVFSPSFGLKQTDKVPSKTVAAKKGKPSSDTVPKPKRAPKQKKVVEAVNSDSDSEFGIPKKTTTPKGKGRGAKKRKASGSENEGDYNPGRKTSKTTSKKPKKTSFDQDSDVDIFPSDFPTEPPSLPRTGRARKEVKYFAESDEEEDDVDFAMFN

`COc1cc([C@@H]2c3cc4c(cc3[C@@H](O[C@@H]3O[C@@H]5CO[C@@H](C)O[C@H]5[C@H](O)[C@H]3O)[C@H]3COC(=O)[C@H]23)OCO4)cc(OC)c1O` came in with an MIC in [1] of 0.1 µM (≈ 0.0589 µg/mL).
Take `COc1ccc2c(ccc3c4ccc(OC)cc4c(NCCN(C)C)nc23)c1`: the IC50 in test [2] is 1500 nM; with L1210 it was 1700 nM. In test [1], this molecule showed an MIC of 10 µM (≈ 3.75 µg/mL).
Take `COc1cc2c(ccc3c4cc(OC)c(OC)cc4c[n+](C)c23)cc1O.[Cl-]` [FAGARONINE]: the IC50 with L1210 was 2000 nM; in the test on P388 [3] it was 2000 nM; with P388 [4], > 10000 nM. The concentration for an effect of 90% (IC90) with P388 [5] is 6000 nM; with P388 [6], > 10000 nM. Besides, the Ratio in test [7] is 265.
With `CN(C)CCNc1nc2c3ccc(O)cc3ccc2c2ccccc12`, the IC50 was 1000 nM in [2] and 500 nM with L1210. This molecule had an MIC in [1] of 1 µM (≈ 0.331 µg/mL). For the same molecule, the Ratio in test [8] is listed as 118; in test [9] it was 101; in test [10] it was 93; in test [11], 138.
Turning to `CC[C@@]1(O)C(=O)OCc2c1cc1n(c2=O)Cc2cc3ccccc3nc2-1` [CAMPTOTHECIN], in test [1], the MIC is > 100 µM. Further, in test [12], the IC50 stood at 15 nM.
Regarding `COc1ccc2ccc3c4ccccc4c(NCCN(C)C)nc3c2c1`, the IC50 in the test on L1210 was determined as 2500 nM.
Regarding `COc1ccc2c(c1)c(NCCN(C)C)nc1c3ccc(O)cc3ccc21`, the IC50 in [2] was 1500 nM. Further, the MIC in [1] came out at 10 µM (≈ 3.61 µg/mL).
`CN(C)CCCNc1nc2c3cc(O)ccc3ccc2c2ccccc12`: the IC50 in test [2] was 2500 nM; with L1210, 3400 nM. Further, the MIC in [1] is > 10 µM. For the same molecule, the Ratio in test [8] was determined as 73; in [10], 91; in test [11] it was 90.
For `CN(C)CCCNc1nc2c3ccc(O)cc3ccc2c2ccccc12`, the figures for the IC50 (in test [2]; in the test on L1210) were 3000 nM and 2600 nM, respectively. The MIC in test [1] is > 10 µM.
`COc1ccc2ccc3c4ccccc4c(NCCCN(C)C)nc3c2c1` returned an IC50 in the test on L1210 of 2600 nM.
Regarding `COc1ccc2c(ccc3c4ccc(OC)cc4c(NCCCN(C)C)nc23)c1`, the IC50 is 3000 nM in test [2] and 2500 nM with L1210. Further, the MIC in test [1] was > 10 µM.
Take `COc1ccc2c(ccc3c4ccccc4c(NCCN(C)C)nc23)c1`: the IC50 (in [2]; in the test on L1210) was 3000 nM in each case. In test [1], the MIC was found to be 10 µM (≈ 3.45 µg/mL).
In the case of `CN(C)CCNc1nc2c3ccc(O)cc3ccc2c2ccc(O)cc12`, the IC50 in test [2] is 1000 nM; with L1210 it was 500 nM. The same molecule registered an MIC in test [1] of 3 µM (≈ 1.04 µg/mL). Moreover, the Ratio in test [8] amounted to 111; in [10], 119; in test [11] it was 111.
In the case of `CN(C)CCCNc1nc2c3ccc(O)cc3ccc2c2ccc(O)cc12`, the figures for the IC50 (in [2]; in the test on L1210) were > 10000 nM and 4500 nM, respectively. The molecule further came in with an MIC in test [1] of 10 µM (≈ 3.61 µg/mL).
`COc1cc2c(NCCN(C)C)nc3c4cc5c(cc4ccc3c2cc1OC)OCO5`: the IC50 in [2] is 600 nM; in the test on L1210, 300 nM; with P388 [3] it was 900 nM; in the test with P388 [4] it was 150 nM. Further, the concentration for an effect of 90% (IC90) with P388 [5] and in the test with P388 [6] was 3500 nM each time. Moreover, the MIC in [1] was 1 µM (≈ 0.419 µg/mL). In addition, the values for the Ratio in test [8], in [10] and in [11] were 92, 99 and 103, respectively.
As to `COc1ccc2c(ccc3c4ccccc4c(NCCCN(C)C)nc23)c1`, the figures for the IC50 (in test [2]; in the test with L1210) were 2500 nM and 3400 nM, respectively. Moreover, the MIC in test [1] was > 10 µM.
`CN(C)CCNc1nc2c3cc(O)ccc3ccc2c2ccccc12`: the results for the IC50 (in test [2]; in the test on L1210) were 3000 nM and 500 nM, respectively. Also, the MIC in [1] is 10 µM (≈ 3.31 µg/mL). Besides, the Ratio in test [8] is recorded as 102; in [10] it was 92; in [11], 83.
On to `CN(C)CCNc1nc2c3ccccc3ccc2c2ccccc12`, for which the 50% inhibitory concentration (IC50) in the test with L1210 is > 90000 nM.
`COc1cc2ccc3c4cc(OC)c(OC)cc4c(NCCN(C)C)nc3c2cc1OC`: the half-maximal inhibitory concentration (IC50) in [2] is 3000 nM; in the test with L1210 it was > 5000 nM. Moreover, the MIC in [1] was > 10 µM.
